Blank lines part the entries; values can stand above or below the molecule they belong to. The source made the active and inactive calls. The calls are words filed in the database; no cut-off is given here.
Columns and labels:
HUVEC [1] = experiment: Antiproliferative activity against HUVEC assessed as growth inhibition rate at 100 uM after 24 hrs by MTT assay; assay type: functional; conditions: Homo sapiens, read-out: GI
Procedure, shortened: (§1)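 HUVECs (passages 3–5, primary cord isolates) seeded at 1 × 10⁴ cells/well. Medium replaced with M199 containing 1% FBS plus compound. Viability read by MTT after 24 h. Percent inhibition was calculated from A570 minus A630 of treated versus control wells, and IC50 determined. Triplicate experiments, means ± SEM.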

HUVEC [2] = experiment: Antiproliferative activity against HUVEC assessed as growth inhibition rate at 10 uM after 24 hrs by MTT assay; assay type: functional; conditions: Homo sapiens, read-out: GI; procedure, shortened: as §1
HUVEC [3] = experiment: Effect on total p38 MAPK level in VEGF-stimulated HUVEC pretreated at 10 to 50 umol/L for 30 mins before VEGF addition by Western blot analysis; assay type: functional, cell-based; conditions: Homo sapiens
HUVEC [4] = experiment: Effect on total src level in VEGF-stimulated HUVEC pretreated at 10 to 50 umol/L for 30 mins before VEGF addition by Western blot analysis; assay type: functional, cell-based; conditions: Homo sapiens
HUVEC [5] = experiment: Effect on total ERK1/2 level in VEGF-stimulated HUVEC pretreated at 10 to 50 umol/L for 30 mins before VEGF addition by Western blot analysis; assay type: functional, cell-based; conditions: Homo sapiens
HUVEC [6] = experiment: Effect on total akt level in VEGF-stimulated HUVEC pretreated at 10 to 50 umol/L for 30 mins before VEGF addition by Western blot analysis; assay type: functional, cell-based; conditions: Homo sapiens
[7] = biological target: MAP kinase p38 (Homo sapiens) (UniProt O15264+Q15759+Q16539+P53778); experiment: Inhibition of VEGF receptor signaling in VEGF-stimulated HUVEC assessed a effect on p38 MAPK phosphorylation pretreated at 10 to 50 umol/L for 30 mins before VEGF addition by Western blot analysis; assay type: protein assay
[8] = Inhibition of VEGF receptor signaling in VEGF-stimulated HUVEC assessed a effect on src phosphorylation pretreated at 10 to 50 umol/L for 30 mins before VEGF addition by Western blot analysis; assay type: cell-based; conditions: Homo sapiens
[9] = Inhibition of VEGF receptor signaling in HUVEC assessed a inhibition of VEGF-induced Akt phosphorylation pretreated at 10 to 50 umol/L for 30 mins before VEGF addition by Western blot analysis; assay type: cell-based; conditions: Homo sapiens
PANC-1 [10] = experiment: Inhibition of MMP-2 protein expression in human PANC1 cells at 10 to 50 umol/L after 24 hrs by SDS-PAGE analysis; assay type: functional, cell-based
Procedure, shortened: (§2)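 Gelatin zymography of culture medium from equal numbers of PANC-1 cells exposed to compound for 24 h. Samples run non-reduced and unboiled on 10% polyacrylamide with 1 mg/mL gelatin. Gel washed in 2.5% Triton X-100 buffer, digested 14 h at 37 °C in Tris–HCl/CaCl2/ZnCl2 buffer pH 7.6, then Coomassie-stained. Clear bands imaged.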

[11] = Inhibition of VEGF receptor signaling in HUVEC assessed a inhibition of VEGF-induced ERK1/2 phosphorylation pretreated at 10 to 50 umol/L for 30 mins before VEGF addition by Western blot analysis; assay type: cell-based; conditions: Homo sapiens
PANC-1 [12] = experiment: Inhibition of MMP-9 protein expression in human PANC1 cells at 10 to 50 umol/L after 24 hrs by SDS-PAGE analysis; assay type: functional, cell-based; procedure, shortened: as §2
Gallus gallus [13] = species: Gallus gallus; experiment: Antiangiogenic activity in chicken embryo chorioallantoic membrane model assessed as inhibition of new blood vessel formation at 10 nmol/egg after 48 hrs by microscopy; assay type: functional, tissue-based
Procedure, shortened: (§3)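 Fertilized chicken eggs incubated seven days at 37.5 °C, ~55% humidity, and the air sac membrane was detached. Sterile 5 × 5 mm filter paper soaked with DMSO or compound (5 and 10 nmol/egg) was air-dried and placed on the CAM. Eggs were sealed and reincubated. Fat emulsion (20%) was injected into the CAM and vessels photographed. Three independent experiments.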

Gallus gallus [14] = species: Gallus gallus; experiment: Antiangiogenic activity in chicken embryo chorioallantoic membrane model assessed as inhibition of new blood vessel formation at 5 nmol/egg after 48 hrs by microscopy; assay type: functional, tissue-based; procedure, shortened: as §3
HUVEC [15] = experiment: Antiangiogenic activity against HUVEC assessed as inhibition of VEGF-induced branching and network formation at 25 umol/L after 5 hrs by microscopy; assay type: functional, cell-based; conditions: Homo sapiens
Procedure, shortened: (§4)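 Matrigel-coated wells gelled 37 °C 30 min. DMSO or compound (final 25 µmol/L) added for 30 min before plating. After 5 h, enclosed complete tubes counted in five random fields by microscopy. Triplicate experiments, means ± SEM.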

HUVEC [16] = experiment: Antiangiogenic activity against HUVEC assessed as inhibition of VEGF-induced tube formation at 25 umol/L after 5 hrs by microscopy; assay type: functional, cell-based; conditions: Homo sapiens; procedure, shortened: as §4
HUVEC [17] = experiment: Antiangiogenic activity against HUVEC assessed as inhibition of VEGF-induced cell migration at 25 umol/L after 20 hrs by Boyden chamber assay; assay type: functional, cell-based; conditions: Homo sapiens
Procedure, shortened: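 Boyden chamber, 8.0 µm membrane. HUVECs at 80% confluence serum-starved 12 h in basal medium and suspended at 1 × 10⁶ cells/mL. Pre-treated 30 min at room temperature with DMSO or compound (final 25 µmol/L). After 20 h cells fixed, stained, and counted in five random fields. Triplicate experiments.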

HuT78 = experiment: Cytotoxicity against human HUT78 cells after 24 hrs by MTT assay; assay type: functional, cell-based; conditions: HuT78, 24 h
K562 = experiment: Cytotoxicity against human K562 cells after 24 hrs by MTT assay; assay type: functional, cell-based; conditions: K562, 24 h
HL-60 = experiment: Cytotoxicity against human HL60 cells after 24 hrs by MTT assay; assay type: functional, cell-based; conditions: HL-60, 24 h
[18] = Cytotoxicity against human SHG44 cells after 24 hrs by MTT assay; assay type: functional, cell-based; conditions: SHG-44, 24 h
A-431 = experiment: Cytotoxicity against human A431 cells after 24 hrs by MTT assay; assay type: functional, cell-based; conditions: A-431, 24 h
A549 = experiment: Cytotoxicity against human A549 cells after 24 hrs by MTT assay; assay type: functional, cell-based; conditions: A549, 24 h
MKN-45 = experiment: Cytotoxicity against human MKN45 cells after 24 hrs by MTT assay; assay type: functional, cell-based; conditions: MKN-45, 24 h
HCT-116 = experiment: Cytotoxicity against human HCT116 cells after 24 hrs by MTT assay; assay type: functional, cell-based; conditions: HCT-116, 24 h
HepG2 = experiment: Cytotoxicity against human HepG2 cells after 24 hrs by MTT assay; assay type: functional, cell-based; conditions: HepG2, 24 h
MDA-MB-231 = experiment: Cytotoxicity against human MDA-MB-231 cells after 24 hrs by MTT assay; assay type: functional, cell-based; conditions: MDA-MB-231, 24 h
MDA-MB-435 = experiment: Cytotoxicity against human MDA-MB-435 cells after 24 hrs by MTT assay; assay type: functional, cell-based; conditions: MDA-MB-435, 24 h
BXPC-3 = experiment: Cytotoxicity against human BxPC3 cells after 24 hrs by MTT assay; assay type: functional, cell-based; conditions: BXPC-3, 24 h
PANC-1 [19] = experiment: Cytotoxicity against human PANC1 cells after 24 hrs by MTT assay; assay type: functional, cell-based; conditions: PANC-1, 24 h
PBMC = experiment: Cytotoxicity against human PBMC after 24 hrs by MTT assay; assay type: cell-based
HUVEC [20] = experiment: Antiproliferative activity against HUVEC assessed as growth inhibition rate after 24 hrs by MTT assay; assay type: functional, cell-based; conditions: Homo sapiens; procedure, shortened: as §1
HUVEC [21] = experiment: Antiangiogenic activity against HUVEC assessed as inhibition of VEGF-induced migration at 25 umol/L after 20 hrs by microscopy; conditions: Homo sapiens

Compound: COc1cc2ccc(=O)oc2cc1OCC(=O)c1ccc([N+](=O)[O-])cc1
inhibition of growth at 100 µM (HUVEC [1]): 27.2%
inhibition of growth at 10 µM (HUVEC [2]): 4.1%

Compound: COc1cc2ccc(=O)oc2cc1OCC(O)CN1CCCC1 (stereo unspecified)
inhibition of growth at 100 µM (HUVEC [1]): 0.3%
inhibition of growth at 10 µM (HUVEC [2]): 0.5%

inhibition [7]: inactive
Compound: COc1cc2ccc(=O)oc2cc1OCC(=O)c1ccc(Br)cc1
Activity (HUVEC [3]): inactive
Activity (HUVEC [4]): inactive
Activity (HUVEC [5]): inactive
Activity (HUVEC [6]): inactive
inhibition [8]: inactive
inhibition [9]: Active
inhibition (PANC-1 [10]): Active
inhibition [11]: Active
inhibition (PANC-1 [12]): Active
inhibition (Gallus gallus [13]): Active
inhibition (Gallus gallus [14]): Active
inhibition (HUVEC [15]): Active
inhibition (HUVEC [16]): Active
inhibition (HUVEC [17]): Active
IC50 (HuT78): 93.7 µM
IC50 (K562): 70 µM
IC50 (HL-60): 90.4 µM
IC50 [18]: > 100 µM
IC50 (A-431): > 100 µM
IC50 (A549): > 100 µM
IC50 (MKN-45): > 100 µM
IC50 (HCT-116): > 100 µM
IC50 (HepG2): 90.4 µM
IC50 (MDA-MB-231): 47 µM
IC50 (MDA-MB-435): > 100 µM
IC50 (BXPC-3): > 100 µM
IC50 (PANC-1 [19]): 63.7 µM
IC50 (PBMC): > 100 µM
IC50 (HUVEC [20]): 16.8 µM
inhibition of growth at 100 µM (HUVEC [1]): 97.5%
inhibition of growth at 10 µM (HUVEC [2]): 13.2%
inhibition (HUVEC [21]): Active

Compound: COc1cc2ccc(=O)oc2cc1OCC(O)CNC(C)C (stereo unspecified)
inhibition of growth at 100 µM (HUVEC [1]): 6.3%
inhibition of growth at 10 µM (HUVEC [2]): 0.1%

Compound: COc1cc2ccc(=O)oc2cc1OCCN1CCCC1
inhibition of growth at 100 µM (HUVEC [1]): 7.9%
inhibition of growth at 10 µM (HUVEC [2]): 1.9%

Compound: COc1cc2ccc(=O)oc2cc1OCCN1CCN(C)CC1
inhibition of growth at 100 µM (HUVEC [1]): 12%
inhibition of growth at 10 µM (HUVEC [2]): 0%

inhibition [7]: inactive
Compound: COc1cc2ccc(=O)oc2cc1OCC(O)CN1CCCCC1 (stereo unspecified)
Activity (HUVEC [3]): inactive
Activity (HUVEC [4]): inactive
Activity (HUVEC [5]): inactive
Activity (HUVEC [6]): inactive
inhibition [8]: inactive
inhibition [9]: Active
inhibition (PANC-1 [10]): Active
inhibition [11]: Active
inhibition (PANC-1 [12]): Active
inhibition (Gallus gallus [13]): Active
inhibition (Gallus gallus [14]): Active
inhibition (HUVEC [15]): Active
inhibition (HUVEC [16]): Active
IC50 (HuT78): 46.6 µM
IC50 (K562): 43.7 µM
IC50 (HL-60): 30.2 µM
IC50 [18]: 42.8 µM
IC50 (A-431): 93.9 µM
IC50 (A549): 42.7 µM
IC50 (MKN-45): 78.9 µM
IC50 (HCT-116): 26.1 µM
IC50 (HepG2): 83.9 µM
IC50 (MDA-MB-231): 51.6 µM
IC50 (MDA-MB-435): 63 µM
IC50 (BXPC-3): 35 µM
IC50 (PANC-1 [19]): > 100 µM
IC50 (PBMC): > 100 µM
IC50 (HUVEC [20]): 24.2 µM
inhibition of growth at 100 µM (HUVEC [1]): 80.7%
inhibition of growth at 10 µM (HUVEC [2]): 31.4%
inhibition (HUVEC [21]): Active

Compound: CCN(CC)CC(O)COc1cc2oc(=O)ccc2cc1OC (stereo unspecified)
inhibition of growth at 100 µM (HUVEC [1]): 0.3%
inhibition of growth at 10 µM (HUVEC [2]): 0.5%

Compound: COc1cc2ccc(=O)oc2cc1OCC(=O)c1ccc(F)cc1
inhibition of growth at 100 µM (HUVEC [1]): 16.6%
inhibition of growth at 10 µM (HUVEC [2]): 3.6%

Compound: COc1ccc(C(=O)COc2cc3oc(=O)ccc3cc2OC)cc1
IC50 (HUVEC [20]): 37.5 µM
inhibition of growth at 100 µM (HUVEC [1]): 85.6%
inhibition of growth at 10 µM (HUVEC [2]): 7.6%

Compound: COc1cc2ccc(=O)oc2cc1OCCCCBr
inhibition of growth at 100 µM (HUVEC [1]): 16.9%
inhibition of growth at 10 µM (HUVEC [2]): 11.2%

Compound: COc1cc2ccc(=O)oc2cc1O [SCOPOLETIN]
inhibition (PANC-1 [10]): Active
inhibition (PANC-1 [12]): Active
inhibition (HUVEC [15]): inactive
inhibition (HUVEC [16]): inactive
inhibition (HUVEC [17]): inactive
IC50 (HuT78): > 100 µM
IC50 (K562): > 100 µM
IC50 (HL-60): > 100 µM
IC50 [18]: > 100 µM
IC50 (A-431): > 100 µM
IC50 (A549): > 100 µM
IC50 (MKN-45): > 100 µM
IC50 (HCT-116): > 100 µM
IC50 (HepG2): > 100 µM
IC50 (MDA-MB-231): > 100 µM
IC50 (MDA-MB-435): > 100 µM
IC50 (BXPC-3): > 100 µM
IC50 (PANC-1 [19]): > 100 µM
IC50 (PBMC): > 100 µM
inhibition of growth at 100 µM (HUVEC [1]): 2.1%
inhibition of growth at 10 µM (HUVEC [2]): 0%
inhibition (HUVEC [21]): inactive

From ChEMBL document CHEMBL2331484, “Synthesis and biological evaluation of scopoletin derivatives” (Bioorg Med Chem, 2013)
